# From ChEMBL document CHEMBL1127428, “Studies of the active conformation of a novel series of benzamide dopamine D2 agonists” (J Med Chem, 1994)
# The source made the active and inactive calls. The rule behind the calls is not given here.
# Legend:
# [1] = (§1) Tested in vitro for intrinsic activity relative to quinpirole
# Summary of the method: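 GH4C1 cells transfected with human D2 receptor (long form); agonism read as inhibition of forskolin-stimulated cAMP accumulation. Intrinsic activity = maximal response relative to the full D2 agonist quinpirole (set at 1.0).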
# D(2) dopamine receptor [2] = molecular target: D(2) dopamine receptor (Homo sapiens, UniProt P14416); test: In vitro inhibition of forskolin-stimulated cAMP accumulation in GH4C1 cells transfected with the human Dopamine D2 receptor; assay type: functional, cell-based, GH4-C1
# D(2) dopamine receptor (Homo sapiens, UniProt P14416), sequence (P14416 whole entry): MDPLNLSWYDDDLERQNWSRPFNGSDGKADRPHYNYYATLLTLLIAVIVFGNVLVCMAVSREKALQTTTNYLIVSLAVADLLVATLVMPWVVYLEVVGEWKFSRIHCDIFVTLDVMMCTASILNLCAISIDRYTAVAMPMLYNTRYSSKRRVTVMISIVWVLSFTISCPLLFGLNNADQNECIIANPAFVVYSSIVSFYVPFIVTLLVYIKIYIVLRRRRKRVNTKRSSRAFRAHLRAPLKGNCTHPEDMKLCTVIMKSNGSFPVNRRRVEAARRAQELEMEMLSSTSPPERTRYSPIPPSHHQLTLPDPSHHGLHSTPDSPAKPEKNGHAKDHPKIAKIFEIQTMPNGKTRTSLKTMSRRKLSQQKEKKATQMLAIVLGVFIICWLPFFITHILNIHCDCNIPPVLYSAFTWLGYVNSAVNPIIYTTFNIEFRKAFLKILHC
# D(2) dopamine receptor [3] = molecular target: D(2) dopamine receptor (Rattus norvegicus, UniProt P61169); test: Binding affinity towards Dopamine D2 receptor from rat striatal membranes, using [3H]- spiperone as radioligand
# D(2) dopamine receptor (Rattus norvegicus, UniProt P61169), sequence (P61169 whole entry): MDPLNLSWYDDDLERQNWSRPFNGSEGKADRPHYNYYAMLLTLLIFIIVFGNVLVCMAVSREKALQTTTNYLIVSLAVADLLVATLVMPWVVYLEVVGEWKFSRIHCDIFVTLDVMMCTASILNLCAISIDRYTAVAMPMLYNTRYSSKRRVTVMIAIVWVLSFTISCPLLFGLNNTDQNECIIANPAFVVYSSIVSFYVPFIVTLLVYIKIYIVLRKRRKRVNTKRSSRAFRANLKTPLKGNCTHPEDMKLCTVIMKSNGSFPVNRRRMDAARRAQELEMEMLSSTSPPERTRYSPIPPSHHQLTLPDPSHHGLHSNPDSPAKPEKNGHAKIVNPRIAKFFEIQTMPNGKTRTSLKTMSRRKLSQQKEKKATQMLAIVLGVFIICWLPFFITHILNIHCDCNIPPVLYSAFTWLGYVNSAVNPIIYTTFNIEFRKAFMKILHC
# Summary of the method: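 Displacement of [3H]spiperone (0.2 nM, final) from rat striatal membranes; nonspecific binding defined with (+)-butaclamol (1 μM). Four to six concentrations, each run in triplicate; IC50 obtained by nonlinear regression.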
# Mus musculus [4] = species on record: Mus musculus; test: Tested for the inhibition of Spontaneous locomotor activity; assay type: functional
# Summary of the method: (§2)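 Mice dosed ip, then immediately tested for 1 h of exploratory locomotion in darkened cylindrical photobeam chambers. Activity expressed as percent of vehicle-treated animals. ED50 (95% confidence range) derived from three to six doses, 6–18 animals per dose.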
# Mus musculus [5] = test: Tested for the inhibition of Spontaneous locomotor activity; Not active, ED50 > 30 mg/kg; assay type: functional, organism-based; design: dose 30 mg/kg; summary of the method: as §2
# [6] = as §1; assay type: ADME
# Summary of the method: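 Human D2 receptor (long form) expressed by transfection in GH4C1 cells. Agonism was read as inhibition of forskolin-stimulated cAMP accumulation. Intrinsic activity was the maximal response expressed relative to the maximal response of the full D2 agonist quinpirole.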
Structure (SMILES),Intrinsic activity [1],EC50 (D(2) dopamine receptor [2]) [nM],IC50 (D(2) dopamine receptor [3]) [nM],ED50 (Mus musculus [4]) [mg/kg],ED50 (Mus musculus [5]),Intrinsic activity [6]
O=C(N[C@H]1CC[C@H](CCN2CCN(c3ccccn3)CC2)CC1)c1ccccc1,0.83,4.9,443,0.16,,
O=C(N[C@H]1CC[C@H]2C[C@H](N3CCN(c4ccccn4)CC3)CC[C@@H]2C1)c1ccccc1,,> 1000,7100,,inactive,
"CCCN1CCC[C@@H]2Cc3n[nH]cc3C[C@H]21 (single isomer, unassigned) [QUINPIROLE]",,,,,,1

# Second part, led by results:
Intrinsic activity [1],EC50 (D(2) dopamine receptor [2]) [nM],IC50 (D(2) dopamine receptor [3]) [nM],Structure (SMILES),ED50 (Mus musculus [4]) [mg/kg],ED50 (Mus musculus [5]),Intrinsic activity [6]
0.63,240,1100,O=C(N[C@H]1CC[C@H]2C[C@@H](N3CCN(c4ccccn4)CC3)CC[C@@H]2C1)c1ccccc1,6.9,,
,> 1000,5800,O=C(N[C@@H]1CC[C@H]2C[C@H](N3CCN(c4ccccn4)CC3)CC[C@@H]2C1)c1ccccc1,14.3,,
0.98,10.4,72.7,O=C(N[C@@H]1CC[C@H]2C[C@@H](N3CCN(c4ccccn4)CC3)CC[C@@H]2C1)c1ccccc1,0.1,,
